Results of several laboratories.
Protocols differ between the studies behind these lines.
Sample: plasma

| SMILES | system | setting | quantity | result |
| --- | --- | --- | --- | --- |
| CCc1nc2c(C)cc(N3CCN(CC(=O)N4CC(O)C4)CC3)cn2c1N(C)c1nc(-c2ccc(F)cc2)c(C#N)s1 | human | oral, 150 mg, single dose, fed, healthy volunteers | AUC(0-inf) | 6700 ng·h/mL |
| Cn1c(=O)oc2ccc(-c3ccc(C[C@@H](C#N)NC(=O)[C@@H]4CNCCCO4)cc3)cc21 | male human | oral, 35 mg, single dose, healthy volunteers | AUC | 13.2 µM·h |
| CO[C@H]1CC[C@H](N2C(=O)CNc3ncc(-c4ccc(C(C)(C)O)nc4)nc32)CC1 | human | oral, 60 mg, multiple doses, patients | AUC(0-t) | 2950 ng·h/mL |
| CC(C)n1cc(C#N)c2cc(-n3cc(C(=O)O)cn3)ccc21 | human | oral, 100 mg, single dose, fasted, healthy volunteers | AUC(0-inf) | 19600 ng·h/mL |
| COCCOc1cnc2ccn([C@H](C)c3nnc4c(F)cc(-c5cnn(C)c5)cn34)c(=O)c2c1 | human | oral, 300 mg, multiple doses, once daily, patients | AUC(0-t) | 55900 ng·h/mL |
| Cc1ccc(C(=O)N(CCCN)[C@@H](c2oc3cc(Cl)ccc3c(=O)c2Cc2ccccc2)C(C)C)cc1 | human | intravenous, 4 mg/m², single dose, patients, infusion | AUC | 5160 ng·h/mL |
| CC(C)(O)c1ccccc1-c1ccc2[nH]c(/C=C/c3ccc(C(F)(F)F)cc3)nc2c1 | male human | oral, 225 mg, single dose, fasted, healthy volunteers | AUC(0-t) | 27900 ng·h/mL |
| COc1cc(C(=O)NC2CCN(C)CC2)c(F)cc1Nc1ncc(C(F)(F)F)c(Oc2cccc3c2C(=O)N(C)C3)n1 | human | oral, 50 mg, multiple doses, once daily, steady state, patients | AUC | 4.89 µM·h |
| Cn1cc(-c2ccc(S(=O)(=O)[C@@H]3C[C@@H](C(=O)NC4(C#N)CC4)N(C(=O)C4(C(F)(F)F)CC4)C3)c(C(F)(F)F)c2)cn1 | human | oral, 10 mg, single dose, fasted, healthy volunteers | AUC(0-inf) | 995 ng·h/mL |
| COc1ccc([C@@H]2CN(C(=O)[C@@H](O)CO)C[C@@]2(C)[C@@H](C)O)cc1OC1CN(c2ccc(C)cn2)C1 | human | oral, 10 mg, single dose, healthy volunteers | AUC(0-t) | 2750 ng·h/mL |
